OXTR potentiator – human OXTR potentiation; CHO-OTR cells, Fluo-8 calcium fluorescence, potentiator mode; 0% = oxytocin EC15, 100% = EC100; P30559; activation, % at 3 µM; 320,000 compounds, 0.061% hits;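 active = activation above that plate's cutoff, the mean activation of tested compounds plus 3 SD, cut at about 6.6% in these data, passing the limit was not always enough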;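 also: 100% uses oxytocin at 75 nM as the full agonist control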
Target sequence (P30559 whole entry, looked up): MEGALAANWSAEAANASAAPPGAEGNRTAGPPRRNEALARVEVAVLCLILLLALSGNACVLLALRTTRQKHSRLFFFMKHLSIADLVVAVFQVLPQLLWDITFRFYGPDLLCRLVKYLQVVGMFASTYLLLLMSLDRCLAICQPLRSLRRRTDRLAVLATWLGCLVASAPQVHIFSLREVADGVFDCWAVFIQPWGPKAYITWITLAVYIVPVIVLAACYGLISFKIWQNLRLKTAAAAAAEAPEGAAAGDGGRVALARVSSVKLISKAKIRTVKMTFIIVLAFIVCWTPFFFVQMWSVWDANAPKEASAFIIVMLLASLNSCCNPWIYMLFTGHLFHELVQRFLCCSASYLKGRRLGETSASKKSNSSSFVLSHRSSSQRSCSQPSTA
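System: human OTR in CHO cells; Also added: sub-maximal oxytocin, roughly EC15; Timing: compound 6 min at room temperature before oxytocin, 100 s read; Technique: Fluo-8 intracellular calcium fluorescence, ex 470-495, em 515-575 nm; Controls: oxytocin EC15 low and EC100 high; Replication: singlicate.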
TRPML3 ag – activates the human TRPML3 channel. activation, % at 3 µM. 220,000 compounds, 0.29% hits. HEK293 TRPML3-YFP, Fluo-8 calcium fluorescence; 100% = the carbachol control signal;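 active = activation above its plate's cutoff, the mean activation of the plate's test wells plus 3 SD, cut at about 12% in these data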;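 also: 0% = DMSO only wells and 100% = carbachol wells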
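Test system – HEK293 line with stable expression of human TRPML3-YFP channel · Control set – carbachol 87 µM final as high control (100%), DMSO as low control (0%) · Signal – Fluo-8 calcium dye fluorescence, ex 470-495, em 515-575 nm · Incubation – 1-h 37 °C dye load, 5-s basal, 120-s post-compound reads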
zfTRPN1 agonist – agonists of zebrafish TRPN1 channel. activation, % at 3 µM. 220,000 compounds, 0.18% hits. HEK293 zebrafish TRPN1-YFP, Fluo-8 calcium fluorescence; 100% = response to 87 µM carbachol;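 active = activation above its plate's cutoff, the mean activation of test wells on that plate plus 3 SD, cut at about 19% in these data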;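 also: 0% = DMSO alone and 100% = 87 µM carbachol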
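Material: zebrafish TRPN1-YFP in HEK293 cells; Doses: single test compound dose, 3 µM nominal, 0.3% DMSO; Timing: dye loading 1 h at 37 °C, then 30 min room temperature; Technique: intracellular calcium fluorescence with Fluo-8; Benchmarks: high carbachol 87 µM, low DMSO alone.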
V1aR counter – counter-screen for oxytocin receptor agonists: human V1a receptor agonists | P37288 | 320,000 compounds, 0.25% hits | activation, % at 3 µM | CHO-V1R cells, Fluo-8 calcium fluorescence, agonist mode; 0% DMSO, 100% 3 nM vasopressin;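 active = activation above the mean activation of all tested compounds plus 3 SD, per screening run, cut at about 20% in these data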;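 also: signal is peak over basal fluorescence ratio across a 100 second FLIPR read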
OXTR agonist – agonists of human oxytocin receptor | P30559 | CHO-OTR cells, Fluo-8 calcium fluorescence; normalized: DMSO 0%, oxytocin 100% | activation, % at 3 µM | 320,000 compounds, 0.32% hits;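 active = activation above the mean of all tested compounds plus 3 SD, cutoff set per screening run, cut at about 20% in these data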;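 also: peak over basal fluorescence ratio from a 100 s FLIPR kinetic read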
OXTR pot confirm – human OXTR potentiation, confirmation | activation, % at 3 µM | 180 tested, under 10 active | CHO-OTR cells, Fluo-8 calcium fluorescence; scaled from low-dose to maximal oxytocin | shares compounds with OXTR potentiator;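 active = mean percent activation over triplicates above a cutoff set from solvent-only control plates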;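 also: compounds tested in the presence of an EC15 dose of oxytocin; 0% = EC15 oxytocin with DMSO and 100% = EC100 oxytocin with DMSO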
The depositor's hits bear a star; nt = no result shown. Shown are actives, neighbours in structure and some others; about 0.58% of the full set was active somewhere.

SMILES	OXTR potentiator	TRPML3 ag	zfTRPN1 agonist	V1aR counter	OXTR agonist	OXTR pot confirm
CCC(C)c1ccc(-n2c(=O)c3ccccc3n3c(=S)[nH]nc23)cc1 (configuration not stated)	-10	nt	nt	1	1	nt
Cc1[nH]c(=O)[nH]c(=O)c1S(=O)(=O)NCC12CC3CC(CC(C3)C1)C2	11*	1	-1	1	2	-5
CCC(=O)Nn1c(C2CCC2)nc2ccccc2c1=O	13*	nt	nt	0	-1	-2
O=C(NC1CCCCC1)C1CCN(S(=O)(=O)c2cccc3cccnc23)CC1	14*	1	1	1	1	-4
O=C(CCc1ccccc1)N1CCN(S(=O)(=O)c2cccs2)CC1	13*	nt	nt	1	3	-4
CCn1c(SCC(=O)Nc2nc(C)cs2)nnc1-c1cccnc1	11*	1	0	0	0	-3
CC12CCC(C(=O)N(CC(=O)O)C1=O)C2(C)C (configuration not stated)	-9	1	1	1	-1	nt
C[C@H](CO)N1C[C@H](C)[C@@H](CN(C)C(=O)Nc2ccc(C(F)(F)F)cc2)Oc2c(cccc2N(C)C)C1=O	12*	nt	nt	0	0	0
CN(C)c1ccc(CNC(=O)C2CCN(S(=O)(=O)c3ccc4c(c3)CCC(=O)N4)CC2)cc1	11*	0	0	0	0	-4
COc1cccc(NC(=O)c2cccc(S(=O)(=O)N3CCN(Cc4ccccc4)CC3)c2)c1	-11	nt	nt	0	0	nt
CC(C)C(=O)O/N=C(\N)c1ccc(Oc2ccc(Cl)cc2)c([N+](=O)[O-])c1	-11	0	1	0	-1	nt
O=S(=O)(c1ccc(Cl)nc1)N1CCCc2ccccc21	8.3*	0	-1	-1	-2	1
CC(C)(C)NC(=O)c1nn(Cc2ccccc2)c(=O)c2ccccc12	15*	0	-2	-1	-1	-7
CCOc1cc(/C=N/NC(=O)C(N)=O)cc(Br)c1O	0	0	0	0	0	nt
CCOc1cc(NC(=S)NCC2CCCO2)c(OCC)cc1NC(=O)CC(C)C (configuration not stated)	-5	0	1	0	-1	nt
O=C(c1cccc(F)c1)N1CCCC(C(=O)N2CCN(c3ccccc3)CC2)C1 (configuration not stated)	-1	1	-1	0	0	nt
CCCC(=O)Nc1cc(S(=O)(=O)N2CCOCC2)ccc1N1CCCCC1	13*	nt	nt	0	-1	-7
COc1ccc(Nc2nnc(-c3ccc(C)cc3)c3ccccc23)cc1C(=O)N1CCCCC1	17*	0	-2	8	-3	5
O=C(CCl)Nc1ncc(S(=O)(=O)c2ccc([N+](=O)[O-])cc2)s1	-3	nt	nt	3	5	nt
CCN(C(=O)COC(=O)c1ccc[nH]c1=O)c1cccc2ccccc12	-7	nt	nt	1	2	nt
CC(C1CCN(Cc2cn(C)nc2-c2cccc(Cl)c2)CC1)N1CCOCC1 (configuration not stated)	-3	2	1	1	1	nt
COC(=O)c1ccc(C(=O)OC)c(NC(=O)COC(=O)C2CC2C)c1 (configuration not stated)	-7	0	0	-1	-1	nt
Cc1cccc(NC(=O)C2(c3ccccc3)CCOCC2)c1	-5	1	0	-1	-2	nt
O=C1c2nccnc2C(=O)N1c1ccc(F)cc1	10*	1	1	1	1	-1
COc1ccc(N2CCN(C(=O)c3ccc(NS(=O)(=O)c4ccc(F)c(F)c4)cc3)CC2)cc1	-6	0	-1	11	14	nt
SMILES	OXTR potentiator	TRPML3 ag	zfTRPN1 agonist	V1aR counter	OXTR agonist	OXTR pot confirm
CCOc1ccc(-n2cnc3scc(-c4ccc(OC)c(OC)c4)c3c2=O)cc1	11*	0	0	-1	-2	-3
Cc1ccccc1-c1nc(CN(Cc2c(C)nn(C)c2C)C2CC2)c(C)o1	-14	1	0	1	-1	nt
CCN(C(=S)NC(=O)CCc1ccccc1)c1ccccc1	12*	1	2	1	0	-3
C[C@@H]1NC(=O)[C@H](CCC(=O)O)NC(=O)c2cc([N+](=O)[O-])cc(F)c2NCCC[C@@H](C(N)=O)NC1=O	-1	0	1	1	0	nt
O=C(CCCSc1nc2ccccc2[nH]1)NCc1ccccc1	12*	-1	-1	3	-1	-8
Cc1cc(C)n(C(C)Sc2ccccc2)n1 (configuration not stated)	14*	nt	nt	0	1	-5
Cc1ccn(CC(=O)NC2CC(C)(C)Cc3c2cnn3-c2ccc(F)cc2)n1 (configuration not stated)	1	nt	nt	-1	-1	nt
COC(=O)[C@@H]1[C@H](CCc2ccccc2)NC(=O)N(Cc2ccccc2)[C@@H]1C	-18	nt	nt	0	-2	nt
COc1cc(C(=O)NCC(c2ccccc2)N(C)C)ccc1OCc1c(C)noc1C (configuration not stated)	-3	nt	nt	0	1	nt
CCOc1cc(/C=N/NC(=O)C(=O)NC2CC2)cc(Br)c1O	16*	1	1	0	-1	-6
COc1cc(OC)c(/C=C2\SC(=O)N(CC(=O)Nc3ccccc3F)C2=O)c(OC)c1	-9	nt	nt	0	0	nt
Cc1ccc(S(=O)(=O)N2CCCOC2CNC(=O)C(=O)NC2CCCCC2)cc1 (configuration not stated)	-3	1	0	5	2	nt
Cc1c(C(=O)NCc2ccccn2)oc2c(Cl)cccc12	13*	nt	nt	9	1	2
Cn1cc(-c2ccccc2C(N)=O)c(=O)c2cc(Cl)ccc21	2	0	0	1	1	nt
CC(NC(=O)/C(C#N)=C/c1ccc(C(=O)O)cc1)c1ccccc1 (configuration not stated)	13*	nt	nt	0	1	3
O=C(NCCCCc1ccccc1)C1CC(c2cc(C(F)(F)F)cc(C(F)(F)F)c2)=NO1 (configuration not stated)	-6	nt	nt	0	0	nt
CCOP(=O)(c1ccccc1)C(O)c1ccc(Br)cc1 (configuration not stated)	-7	0	-1	0	0	nt
CCN1CCCC1CNCc1cc(OC)c(OC)c(OC)c1 (configuration not stated)	13*	0	2	2	3	-5
CCn1c(=O)c(C(=O)Nc2ccccn2)c(O)c2ccccc21	12*	1	2	3	0	-3
COc1ccccc1OCC(=O)Nc1ccncc1	3	nt	nt	2	4	nt

Source: PubChem
